ERAP1 HTS inh: human ERAP1 aminopeptidase inhibitors, primary screen, biochemical, single point, plate reader; Endoplasmic reticulum aminopeptidase 1 (Homo sapiens), Q9NZ08; 340,000 compounds, 0.15% hits; inhibition, % at 10.7 µM; recombinant ERAP1, Leu-AMC fluorescence, 60 min;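 active means mean replicate inhibition of at least 30%, or all replicates individually reaching that 30% level; inactive means mean below 30% and not every replicate reaching it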
FGF22 binding: binders of human FGF22 protein, primary screen, FGF22 synaptogenesis inhibitor project, biophysical, thermal shift, single point | Fibroblast growth factor 22 (Homo sapiens), Q9HCT0 | recombinant FGF22 thermal shift, SYPRO orange fluorescence; percent of sucrose octasulfate shift, DMSO zero | activity (Tm shift, normalised), % at 9.99 µM | 340,000 compounds, 1.5% hits;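 active means mean Tm shift, scaled 0 neutral to 100 positive control, at about 1.3% or above, every replicate too, limit read from the data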
Env fusion inh: inhibitors of HIV-1 Env-driven cell-cell fusion, primary screen, HeLa-JRFL effector, CEM21 target cells, luciferase. inhibition, % at 12.3 µM. 360,000 compounds, 1.1% hits;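 active means mean replicate inhibition score of at least 50 and every replicate individually at or above 50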
Ecoli rRNA inh: reduced GFP signal of wild-type E. coli, primary screen, bacterial rRNA inhibitor project, GFP/RFP fluorescence, OD600, single point; E. coli WT GFP vs humanized-ribosome RFP mutants, 24 h; hits give low values; DMSO median 0, no signal -100; GFP signal change (wild-type ribosome), % (concentration not given with the values); 350,000 compounds, 1.6% hits;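 active means significant combined selectivity score with lowered wild-type GFP, culture density cut under 30%, mutant RFP and density less affected; inactive means any of these conditions unmet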
PGC1a acetyl inh: inhibitors of PGC1a acetylation signal, primary screen, cell-based, U2OS, AlphaScreen, inhibitor mode; AlphaScreen anti-acetyl-lysine; with virally co-expressed GCN5 acetyltransferase; inhibition, % at 15.6 µM; 350,000 compounds, 0.17% hits;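 active means every replicate shows inhibition of at least 40%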
Cneo AK release: Cryptococcus neoformans cell lysis inducers, primary screen, AK release luminescence, single concentration | 360,000 compounds, 0.2% hits | C. neoformans lysis, adenylate kinase release luminescence, 4 h; normalised: neutral wells 0, clomiphene wells 100 | lysis activity, % at 15 µM;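 active means mean lysis activity across replicates of at least 80%, whatever share of replicates individually reach that level; inactive means mean lysis activity below 80%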
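Test system: log-phase Cryptococcus neoformans yeast cells; Quantity: yeast cell density of 5 × 10^6 cells/mL; Buffer or medium: YPD; Doses: single compound concentration per well; Timing: 4 h at 37 °C static, read 1 h later; Measured by: AK luminescence; Read-out basis: lysis from increased AK signal; Control set: Clomiphene as positive control.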
Large screens that a line does not name were inactive; [ ] = another dose, or the depositor's remark. In the library only some 3.5% were active in any assay of this set; here they are far more common.

C=CCc1cc(/C=C2/NC(=O)NC2=O)cc(OCC)c1O	FGF22 binding 43 (no result: PGC1a acetyl inh, Cneo AK release)
CS(=O)(=O)N(CC(=O)Nc1ccc(S(=O)(=O)N2CCCC2)cc1)c1ccccc1	FGF22 binding 43 (no result: Cneo AK release)
O=C(c1cc(COc2c(F)cccc2F)on1)N1CCc2ccccc2C1	Ecoli rRNA inh -23
O=C(N/N=C/c1ccccn1)c1cccc(S(=O)(=O)Nc2ccccc2Cl)c1	Ecoli rRNA inh -40 (no result: Cneo AK release)
CCN(C(=O)Cn1c(=O)oc2cc(S(=O)(=O)N3CCCC3)ccc21)c1ccc(OC)cc1	none
Cn1c(=O)c([N+](=O)[O-])c(NCc2ccccc2Cl)c2ccccc21	Ecoli rRNA inh -29 (no result: Cneo AK release)
O=C(N/N=C/c1ccc(O)c(O)c1)c1ccc(CSc2cccc3cccnc23)cc1	Ecoli rRNA inh -16 (no result: FGF22 binding, Cneo AK release)
CS(=O)(=O)c1ccc2nc(NC(=O)c3ccccc3Cl)sc2c1	none (no result: PGC1a acetyl inh)
CCSC1=C(C#N)C(CC(C)C)C2=C(CCCC2=O)N1 (stereo not given)	none
Cc1ccc(NC(=S)NC(=O)c2ccc(F)cc2)cc1S(=O)(=O)Nc1ccccc1Cl	Ecoli rRNA inh -26 (no result: PGC1a acetyl inh, Cneo AK release)
O=C(c1ccc(OC2CCN(Cc3ccccn3)CC2)cc1)N1CCCCO1	FGF22 binding 43
Cc1cccc(OCCC(=O)Nc2ccc(C)c(S(=O)(=O)N3CCOCC3)c2)c1	none (no result: Env fusion inh)
COc1cc(C2CC(=O)c3c([nH]c(C(=O)OCCOC(C)C)c3C)C2)cc(OC)c1OC (stereo not given)	Env fusion inh 55 (no result: PGC1a acetyl inh)
O=C(N/N=C/c1c[nH]c2ccccc12)c1ccc([N+](=O)[O-])cc1Cl	none (no result: ERAP1 HTS inh, FGF22 binding, Env fusion inh, Ecoli rRNA inh)
Cc1ccc(S(=O)(=O)N2CCOCC2)cc1C(=O)OCC(=O)c1c(N)n(C)c(=O)n(C)c1=O	none (no result: Ecoli rRNA inh)
Cc1noc(C)c1S(=O)(=O)Nc1ccc2c(c1)CC(=O)N([C@@H](C)CO)C[C@@H](C)[C@H](CN(C)Cc1ccc(Cl)c(Cl)c1)O2	Env fusion inh 85[16.7 µM]
COc1cc2c(cc1OC)C(c1ccc(N(C)C)cc1)NCC2 (stereo not given)	none
Cc1cccc(-c2n[nH]c(=S)n2/N=C/c2cccs2)c1	Ecoli rRNA inh -22
CCCc1cc(=O)n2[nH]c(C(F)(F)F)nc2n1	FGF22 binding 43
O=C(OCc1ccccc1)N1CCC2CC1c1cc(N3CCNCC3)ccc12 (stereo not given)	none
CCc1c(O)nc(SCC(=O)Nc2nc3ccccc3s2)n(-c2ccccc2)c1=O	none
CC(=O)Nc1ccc(NC(=O)C(C)OC(=O)CCCc2c[nH]c3ccccc23)cc1 (stereo not given)	none (no result: PGC1a acetyl inh)
CCOC(=O)c1c(NC(=O)Cn2c(C)nc3ccccc32)sc2c1CCC2	none (no result: ERAP1 HTS inh, FGF22 binding, Ecoli rRNA inh)
O=C(COC(=O)c1cc(S(=O)(=O)N2CCOCC2)ccc1Cl)NC1CC1	none (no result: PGC1a acetyl inh)
Nc1nc2cc3c(cc2cc1C(=O)NCc1cccnc1)OCO3	none (no result: PGC1a acetyl inh, Cneo AK release)
COC(=O)[C@]1(Cc2ccccc2)N[C@H](CN(C)C(C)=O)[C@@H]2C(=O)N(C)C(=O)[C@@H]21	none (no result: PGC1a acetyl inh)
COCC#Cc1ccc2c(c1)O[C@@H](CN(C)Cc1ccccc1F)[C@@H](C)CN([C@@H](C)CO)S2(=O)=O	none
CCC(=O)N1CCc2cc(Br)cc(S(=O)(=O)N3CCCC(C(=O)NC(C)(C)C)C3)c21 (stereo not given)	FGF22 binding 42.9
CC1(C(=O)OCC(=O)Nc2nc(-c3ccc(F)c(F)c3)cs2)CC1(Cl)Cl (stereo not given)	Ecoli rRNA inh -28 (no result: Env fusion inh, PGC1a acetyl inh)
O=C(NCc1ccccn1)c1ccc(N2CCCC2)c([N+](=O)[O-])c1	FGF22 binding 43
COc1ccc(NC(=O)N[C@@H]2CC[C@H](CCn3cc(-c4ccccc4F)nn3)O[C@H]2CO)cc1	PGC1a acetyl inh 62

Source: PubChem BioAssay
